Measurements reported in ChEMBL document CHEMBL2346608, “New annelated thieno[2,3-e][1,2,3]triazolo[1,5-a]pyrimidines, with potent anticancer activity, designed through VLAK protocol” (2013).

Assays:
Assay type in all cases: functional
NCI-H322M = experiment: Antiproliferative activity against human NCI-H322M cells after 48 hrs by sulforhodamine B assay
Outline: (§1)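 Cells grown in RPMI 1640 with 5% FBS and 2 mM L-glutamine, plated at 5000–40,000 cells/well and preincubated 24 h at 37 °C, 5% CO2. Five drug concentrations (10-fold or ½-log dilutions from DMSO stocks) applied for 48 h. TCA-fixed (final 10% adherent, 16% suspension), SRB-stained, A515 read. Growth versus time-zero and control wells gave GI50, TGI, LC50.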

NCI-H23 = experiment: Antiproliferative activity against human NCI-H23 cells after 48 hrs by sulforhodamine B assay; conditions: NCI-H23, 48 h; outline: as §1
UO-31 = experiment: Antiproliferative activity against human UO31 cells after 48 hrs by sulforhodamine B assay; conditions: UO-31, 48 h
Outline: (§2)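 Cells in RPMI 1640 with 5% FBS and 2 mM L-glutamine were seeded at 5000–40,000/well according to doubling time and preincubated 24 h at 37 °C in 5% CO2. Time-zero plates were TCA-fixed when drug was added. Five 10-fold or ½-log dilutions from DMSO stocks were added for 48 h. After SRB staining, A515 was read and GI50 derived from [(Ti−Tz)/(C−Tz)]×100 = 50.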

CAKI-1 = experiment: Antiproliferative activity against human CAKI-1 cells after 48 hrs by sulforhodamine B assay; conditions: CAKI-1, 48 h; outline: as §1
SNB-75 = experiment: Antiproliferative activity against human SNB75 cells after 48 hrs by sulforhodamine B assay; conditions: SNB-75, 48 h; outline: as §2
CCRF-CEM = experiment: Antiproliferative activity against human CCRF-CEM cells after 48 hrs by sulforhodamine B assay; outline: as §1
SF-295 = experiment: Antiproliferative activity against human SF295 cells after 48 hrs by sulforhodamine B assay; conditions: SF-295, 48 h; outline: as §1
[1] = Antiproliferative activity against human HCC2998 cells after 48 hrs by sulforhodamine B assay; conditions: HCC 2998, 48 h; outline: as §1
A498 = experiment: Antiproliferative activity against human A498 cells after 48 hrs by sulforhodamine B assay; conditions: A498, 48 h; outline: as §1
HCT-116 = experiment: Antiproliferative activity against human HCT116 cells after 48 hrs by sulforhodamine B assay; conditions: HCT-116, 48 h; outline: as §1
RPMI-8226 = experiment: Antiproliferative activity against human RPMI8226 cells after 48 hrs by sulforhodamine B assay; conditions: RPMI-8226, 48 h, read-out: pLC50 (the source's name) (converted); outline: as §1
T47D = experiment: Antiproliferative activity against human T47D cells after 48 hrs by sulforhodamine B assay; outline: as §2
K562 = experiment: Antiproliferative activity against human K562 cells after 48 hrs by sulforhodamine B assay; conditions: K562, 48 h; outline: as §1
MOLT-4 = experiment: Antiproliferative activity against human MOLT4 cells after 48 hrs by sulforhodamine B assay; conditions: MOLT-4, 48 h; outline: as §1
SW-620 = experiment: Antiproliferative activity against human SW620 cells after 48 hrs by sulforhodamine B assay; conditions: SW-620, 48 h; outline: as §2
HOP-92 = experiment: Antiproliferative activity against human HOP92 cells after 48 hrs by sulforhodamine B assay; conditions: HOP-92, 48 h; outline: as §1
SNB-19 = experiment: Antiproliferative activity against human SNB19 cells after 48 hrs by sulforhodamine B assay; conditions: SNB-19, 48 h; outline: as §1
UACC-62 = experiment: Antiproliferative activity against human UACC62 cells after 48 hrs by sulforhodamine B assay; conditions: UACC-62, 48 h; outline: as §2
NCI-H522 = experiment: Antiproliferative activity against human NCI-H522 cells after 48 hrs by sulforhodamine B assay; conditions: NCI-H522, 48 h; outline: as §1
NCI-H460 = experiment: Antiproliferative activity against human NCI-H460 cells after 48 hrs by sulforhodamine B assay; conditions: NCI-H460, 48 h; outline: as §1
UACC-257 = experiment: Antiproliferative activity against human UACC257 cells after 48 hrs by sulforhodamine B assay; conditions: UACC-257, 48 h; outline: as §2
Malme-3M = experiment: Antiproliferative activity against human MALME-3M cells after 48 hrs by sulforhodamine B assay; outline: as §1
RXF 393 = experiment: Antiproliferative activity against human RXF393 cells after 48 hrs by sulforhodamine B assay; conditions: RXF 393, 48 h; outline: as §1
COLO 205 = experiment: Antiproliferative activity against human COLO205 cells after 48 hrs by sulforhodamine B assay; conditions: COLO 205, 48 h; outline: as §1
NCI/ADR-RES = experiment: Antiproliferative activity against human NCI/ADR-RES cells after 48 hrs by sulforhodamine B assay; outline: as §1
MDA-MB-231 = experiment: Antiproliferative activity against human MDA-MB-231 cells after 48 hrs by sulforhodamine B assay; conditions: MDA-MB-231, 48 h; outline: as §1
PC-3 = experiment: Antiproliferative activity against human PC3 cells after 48 hrs by sulforhodamine B assay; conditions: PC-3, 48 h; outline: as §1
SK-MEL-5 = experiment: Antiproliferative activity against human SK-MEL-5 cells after 48 hrs by sulforhodamine B assay; conditions: SK-MEL-5, 48 h; outline: as §1
SK-OV-3 = experiment: Antiproliferative activity against human SKOV3 cells after 48 hrs by sulforhodamine B assay; conditions: SK-OV-3, 48 h; outline: as §1
[2] = read-out: pLC50 (the source's name) (converted)

Q: With `O=C(CCCn1c(=O)c2sc3ccccc3c2n2nnc(-c3ccccc3)c12)NCCc1c[nH]cn1` as the molecule, how does the GI50 (NCI-H322M) read?
A: The GI50 was 2.24 µM.

Q: What about the LC50 (NCI-H322M) of the same molecule?
A: Its LC50 is 21.4 µM.

Q: And the TGI (NCI-H322M; read-out: pTGI (converted))?
A: Its TGI is 5.5 µM.

Q: What about the GI50 (NCI-H23) of the same molecule?
A: Its GI50 is 2.95 µM.

Q: And the LC50 (NCI-H23)?
A: Its LC50 is over 100 µM.

Q: What about the TGI (NCI-H23; read-out: pTGI (converted)) of the same molecule?
A: Its TGI is 11.7 µM.

Q: And the GI50 (UO-31)?
A: Its GI50 is 1.91 µM.

Q: And the TGI (UO-31; read-out: pTGI (converted))?
A: The TGI was 3.72 µM.

Q: And the GI50 (CAKI-1)?
A: Its GI50 is 0.182 µM.

Q: And the CC50 (CAKI-1; [2])?
A: The CC50 was 4.47 µM.

Q: And the TGI (CAKI-1; read-out: pTGI (converted))?
A: The TGI was 1.7 µM.

Q: And the GI50 (SNB-75)?
A: The GI50 was 1.86 µM.

Q: What about the LC50 (concentration killing 50% of starting cells) (SNB-75) of the same molecule?
A: Its LC50 (concentration killing 50% of starting cells) is 8.71 µM.

Q: What about the TGI (SNB-75; read-out: pTGI (converted)) of the same molecule?
A: The TGI was 4.07 µM.

Q: What about the LC50 (CCRF-CEM) of the same molecule?
A: The LC50 was over 100 µM.

Q: And the TGI (CCRF-CEM; read-out: pTGI (converted))?
A: The TGI was over 100 µM.

Q: And the GI50 (SF-295)?
A: The GI50 was 1.7 µM.

Q: What about the TGI (SF-295; read-out: pTGI (converted)) of the same molecule?
A: The TGI was 3.63 µM.

Q: And the GI50 [1]?
A: The GI50 was 1.78 µM.

Q: What about the LC50 [1] of the same molecule?
A: The LC50 was 9.77 µM.

Q: What about the TGI ([1]; read-out: pTGI (converted)) of the same molecule?
A: Its TGI is 4.17 µM.

Q: And the GI50 (A498)?
A: The GI50 was 1.55 µM.

Q: What about the LC50 (A498) of the same molecule?
A: The LC50 was 5.75 µM.

Q: And the TGI (A498; read-out: pTGI (converted))?
A: Its TGI is 3.02 µM.

Q: What about the GI50 (HCT-116) of the same molecule?
A: The GI50 was 0.339 µM.

Q: What about the LC50 (HCT-116) of the same molecule?
A: The LC50 was over 100 µM.

Q: What about the TGI (HCT-116; read-out: pTGI (converted)) of the same molecule?
A: The TGI was 1.66 µM.

Q: What about the CC50 (RPMI-8226) of the same molecule?
A: The CC50 was over 100 µM.

Q: And the GI50 (T47D)?
A: The GI50 was 1.41 µM.

Q: What about the LC50 (T47D) of the same molecule?
A: Its LC50 is over 100 µM.

Q: What about the TGI (T47D; read-out: pTGI (converted)) of the same molecule?
A: Its TGI is 4.47 µM.

Q: What about the GI50 (K562) of the same molecule?
A: Its GI50 is 0.437 µM.

Q: And the GI50 (MOLT-4)?
A: Its GI50 is 1.17 µM.

Q: What about the GI50 (SW-620) of the same molecule?
A: The GI50 was 0.407 µM.

Q: What about the GI50 (HOP-92) of the same molecule?
A: Its GI50 is 1.86 µM.

Q: What about the CC50 (HOP-92; [2]) of the same molecule?
A: The CC50 was over 100 µM.

Q: What about the GI50 (SNB-19) of the same molecule?
A: Its GI50 is 1.7 µM.

Q: What about the LC50 (SNB-19) of the same molecule?
A: The LC50 was over 100 µM.

Q: And the TGI (SNB-19; read-out: pTGI (converted))?
A: The TGI was 5.01 µM.

Q: What about the GI50 (UACC-62) of the same molecule?
A: The GI50 was 1.91 µM.

Q: What about the LC50 (concentration killing 50% of cells) (UACC-62) of the same molecule?
A: The LC50 (concentration killing 50% of cells) was 6.61 µM.

Q: What about the TGI (UACC-62; read-out: pTGI (converted)) of the same molecule?
A: The TGI was 3.55 µM.

Q: And the GI50 (NCI-H522)?
A: Its GI50 is 1.05 µM.

Q: And the LC50 (NCI-H522)?
A: Its LC50 is 81.3 µM.

Q: What about the TGI (NCI-H522; read-out: pTGI (converted)) of the same molecule?
A: Its TGI is 11.7 µM.

Q: What about the GI50 (NCI-H460) of the same molecule?
A: Its GI50 is 1.86 µM.

Q: And the LC50 (NCI-H460)?
A: The LC50 was 7.76 µM.

Q: What about the TGI (NCI-H460; read-out: pTGI (converted)) of the same molecule?
A: The TGI was 3.8 µM.

Q: What about the GI50 (UACC-257) of the same molecule?
A: Its GI50 is 2.04 µM.

Q: And the LC50 (UACC-257)?
A: The LC50 was over 100 µM.

Q: And the TGI (UACC-257; read-out: pTGI (converted))?
A: The TGI was 4.57 µM.

Q: And the GI50 (Malme-3M)?
A: Its GI50 is 2.51 µM.

Q: And the LC50 (Malme-3M)?
A: Its LC50 is over 100 µM.

Q: What about the TGI (Malme-3M; read-out: pTGI (converted)) of the same molecule?
A: The TGI was 5.5 µM.

Q: What about the GI50 (RXF 393) of the same molecule?
A: The GI50 was 2.51 µM.

Q: What about the LC50 (RXF 393) of the same molecule?
A: The LC50 was over 100 µM.

Q: And the TGI (RXF 393; read-out: pTGI (converted))?
A: The TGI was 5.01 µM.

Q: And the GI50 (COLO 205)?
A: The GI50 was 1.1 µM.

Q: What about the LC50 (COLO 205) of the same molecule?
A: Its LC50 is over 100 µM.

Q: And the TGI (COLO 205; read-out: pTGI (converted))?
A: The TGI was 4.79 µM.

Q: And the GI50 (NCI/ADR-RES)?
A: The GI50 was 3.24 µM.

Q: And the LC50 (NCI/ADR-RES)?
A: The LC50 was over 100 µM.

Q: And the TGI (NCI/ADR-RES; read-out: pTGI (converted))?
A: The TGI was over 100 µM.

Q: What about the GI50 (MDA-MB-231) of the same molecule?
A: The GI50 was 1.91 µM.

Q: And the LC50 (MDA-MB-231)?
A: The LC50 was 6.76 µM.

Q: And the TGI (MDA-MB-231; read-out: pTGI (converted))?
A: Its TGI is 3.63 µM.

Q: And the LC50 (PC-3)?
A: The LC50 was over 100 µM.

Q: What about the TGI (PC-3; read-out: pTGI (converted)) of the same molecule?
A: The TGI was over 100 µM.

Q: And the GI50 (SK-MEL-5)?
A: Its GI50 is 1.91 µM.

Q: What about the LC50 (SK-MEL-5) of the same molecule?
A: Its LC50 is 8.91 µM.

Q: What about the TGI (SK-MEL-5; read-out: pTGI (converted)) of the same molecule?
A: The TGI was 4.07 µM.

Q: What about the GI50 (SK-OV-3) of the same molecule?
A: The GI50 was 3.47 µM.

Q: And the LC50 (SK-OV-3)?
A: Its LC50 is 66.1 µM.

Q: What about the TGI (SK-OV-3; read-out: pTGI (converted)) of the same molecule?
A: The TGI was 15.5 µM.
